Results published in publication PMC5322940 (Cell, 2016).

Molecular target: CB1 protein (Homo sapiens, UniProt P21554, D324T/DEL307-313/E273K/E323T/H320Y/I317L/I319V/INS325[…]/K326D/Q314A/Q328R/R331I/R340E/S316A/T210A/T283V/T321G/T330A/V329G)
Experiment: Affinity mass spectrometry analysis of AM6538
Format: binding
Details: CB1 protein co-purified with AM6538
In short: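 CB1–flavodoxin fusion expressed in HEK293F and purified in DDM/CHS. Membranes took up 20 µM test compound (3 h, 4 °C), then iodoacetamide; wash and elution buffers also carried test compound. Co-purified complex was desalted on G-25 to strip free ligand. About 1 µg was ultrafiltered (30 kDa cutoff, 13,000 g, 10 min, 4 °C) in 150 mM ammonium acetate, 0.02% DDM, 0.004% CHS; retained complex collected.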

Cc1c(C(=O)NN2CCCCC2)nn(-c2ccc(Cl)cc2Cl)c1-c1ccc(C#CCCO[N+](=O)[O-])cc1 [AM6538, 4-(4-(1-(2,4-dichlorophenyl)-4-methyl-3-(piperidin-1-ylcarbamoyl)-1H-pyrazol-5-yl)phenyl)but-3-yn-1-yl nitrate]
Covalent modification of CB1 cysteine residues: no evidence of covalent modification
